{"source": "ChEMBL document CHEMBL1144077", "about": "“Cytotoxic lignans of Justicia ciliata” (J Nat Prod, 1999)", "key": {"HT-3": {"tested_on": "HT-3", "experiment": "Cytotoxicity against human HT-3 cells after 6 days by MTT assay", "format": "functional", "settings": "for EC50: Homo sapiens, HT-3, 144 h, read-out: ED50 (the source's name)", "how_it_was_run": "(§1)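 Human lines kept in DMEM with 10% FBS, 2 mM glutamine, penicillin/streptomycin. 1-3 × 10^3 cells/100 µL seeded, 6 h attachment, then medium replaced with fresh medium (plus 10 mM HEPES pH 7.3) holding a range of drug concentrations. Exposure 6 days, 37 °C, CO2. MTT (1 mg/mL stock, 10 µL) for 4 h, DMSO solubilization, absorbance 550 nm. ED50 in µg/mL.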"}, "Ca-Ski": {"tested_on": "Ca-Ski", "experiment": "Cytotoxicity against human CaSki cells after 6 days by MTT assay", "format": "functional", "settings": "for EC50: 144 h, read-out: ED50 (the source's name)", "how_it_was_run": "as §1"}, "SiHa": {"tested_on": "SiHa", "experiment": "Cytotoxicity against human SiHa cells after 6 days by MTT assay", "format": "functional", "settings": "for EC50: Homo sapiens, SiHa, 144 h, read-out: ED50 (the source's name)", "how_it_was_run": "as §1"}, "T-24": {"tested_on": "T-24", "experiment": "Cytotoxicity against human T24 cells after 6 days by MTT assay", "format": "functional", "settings": "for EC50: T-24, 144 h, read-out: ED50 (the source's name)", "how_it_was_run": "as §1"}, "[1]": {"experiment": "Cytotoxicity against mouse NIH/3T3-212 cells after 6 days by MTT assay", "format": "cell-based", "settings": "for Activity: 144 h; for CC50 at 144 h: NIH/3T3-212 cells, read-out: ED50", "how_it_was_run": "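212 cells (NIH/3T3 carrying inducible Ha-ras) kept in alpha-MEM with 10% calf serum and antibiotics. 1-3 × 10^3 cells/100 µL seeded, 6 h attachment, then fresh HEPES-supplemented (10 mM, pH 7.3) medium with graded drug concentrations for 6 days at 37 °C. MTT 4 h, DMSO dissolution, read at 550 nm. ED50 in µg/mL.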"}, "PLC-PRF-5": {"tested_on": "PLC-PRF-5", "experiment": "(§2) Cytotoxicity against human PLC/PRF/5 cells after 6 days by MTT assay", "format": "functional", "how_it_was_run": "as §1"}, "[2]": {"experiment": "as §2", "format": "functional", "settings": "PLC-PRF-5, 144 h, read-out: ED50 (the source's name)", "how_it_was_run": "as §1"}}, "note": "The source made the active and inactive calls. The calls are words filed in the database; no cut-off is given here. Starred links: 1 amine or outer side, 2 acyl side, 3 side chain; linkers in the order of their positions; H or OH if unused. Positions of bridges follow the written chain, without caps; N, C: chain ends. Non-standard residues stand in square brackets, D forms with d. Residues, ends and D or L forms follow the SMILES beside them. Chains are numbered I, II in the order given. Actinocin(1to9) = Cc1c2oc3c(C)ccc(C(=O)[*:2])c3nc-2c(C(=O)[*:1])c(N)c1=O; NMeV = CN[C@H](C(=O)O)C(C)C; Sar = CNCC(=O)O"}
{"molecule": "COC(=O)C(Cc1ccc2c(c1)OCO2)C(Cc1ccc2c(c1)OCO2)C(=O)OC", "note": "(stereo not drawn)", "values": [{"measurement": "Activity", "setting": "HT-3", "result": "inactive"}, {"measurement": "Activity", "setting": "Ca-Ski", "result": "inactive"}, {"measurement": "Activity", "setting": "SiHa", "result": "inactive"}, {"measurement": "Activity", "setting": "T-24", "result": "inactive"}, {"measurement": "Activity", "setting": "[1]", "result": "Not Active"}, {"measurement": "Activity", "setting": "PLC-PRF-5", "result": "inactive"}]}
{"molecule": "COc1ccc(-c2c3c(c(O)c4cc5c(cc24)OCO5)COC3=O)cc1OC", "values": [{"measurement": "Activity", "setting": "HT-3", "result": "inactive"}, {"measurement": "Activity", "setting": "Ca-Ski", "result": "inactive"}, {"measurement": "Activity", "setting": "SiHa", "result": "inactive"}, {"measurement": "Activity", "setting": "T-24", "result": "inactive"}, {"measurement": "Activity", "setting": "[1]", "result": "Not Active"}, {"measurement": "Activity", "setting": "PLC-PRF-5", "result": "inactive"}]}
{"molecule": "COc1ccc(-c2c3c(c(OC)c4cc5c(cc24)OCO5)COC3=O)cc1OC", "note": "[CHINENSINAPHTHOL METHYL ETHER]", "values": [{"measurement": "Activity", "setting": "HT-3", "result": "inactive"}, {"measurement": "Activity", "setting": "Ca-Ski", "result": "inactive"}, {"measurement": "Activity", "setting": "SiHa", "result": "inactive"}, {"measurement": "Activity", "setting": "T-24", "result": "inactive"}, {"measurement": "Activity", "setting": "[1]", "result": "Not Active"}, {"measurement": "Activity", "setting": "PLC-PRF-5", "result": "inactive"}]}
{"molecule": "COc1cc(-c2c3c(c(OC)c4cc(OC)c(OC)cc24)COC3=O)ccc1O", "note": "[CILINAPHTHALIDE A]", "values": [{"measurement": "EC50", "setting": "HT-3", "result": 0.3, "unit": "µg/mL"}, {"measurement": "EC50", "setting": "Ca-Ski", "result": 3, "unit": "µg/mL"}, {"measurement": "EC50", "setting": "SiHa", "result": 6.4, "unit": "µg/mL"}, {"measurement": "EC50", "setting": "T-24", "result": 1.3, "unit": "µg/mL"}, {"measurement": "CC50 at 144 h", "setting": "[1]", "result": "> 8", "unit": "µg/mL"}, {"measurement": "EC50", "setting": "[2]", "result": 12, "unit": "µg/mL"}]}
{"molecule": "COc1ccc(-c2c3c(c(OC)c4cc(OC)c(OC)cc24)COC3=O)cc1OC", "note": "[CILINAPHTHALIDE B]", "values": [{"measurement": "Activity", "setting": "HT-3", "result": "inactive"}, {"measurement": "Activity", "setting": "Ca-Ski", "result": "inactive"}, {"measurement": "Activity", "setting": "SiHa", "result": "inactive"}, {"measurement": "Activity", "setting": "T-24", "result": "inactive"}, {"measurement": "Activity", "setting": "[1]", "result": "Not Active"}, {"measurement": "Activity", "setting": "PLC-PRF-5", "result": "inactive"}]}
{"molecule": "Cc1c2oc3c(C)ccc(C(=O)N[C@@H]4C(=O)N[C@H](C(C)C)C(=O)N5CCC[C@H]5C(=O)N(C)CC(=O)N(C)[C@@H](C(C)C)C(=O)O[C@@H]4C)c3nc-2c(C(=O)N[C@@H]2C(=O)N[C@H](C(C)C)C(=O)N3CCC[C@H]3C(=O)N(C)CC(=O)N(C)[C@@H](C(C)C)C(=O)O[C@@H]2C)c(N)c1=O", "note": "[DACTINOMYCIN] (I: T[dV]P[Sar][NMeV] / II: T[dV]P[Sar][NMeV]; ester I:1-I:C, II:1-II:C; linker I:N-II:N via Actinocin(1to9))", "values": [{"measurement": "ED50", "setting": "HT-3", "result": 5.6, "unit": "×10⁻⁴ ug/ml"}, {"measurement": "EC50", "setting": "Ca-Ski", "result": 0.0019, "unit": "µg/mL"}, {"measurement": "ED50", "setting": "SiHa", "result": 8.1, "unit": "×10⁻⁴ ug/ml"}, {"measurement": "EC50", "setting": "T-24", "result": 0.0015, "unit": "µg/mL"}, {"measurement": "EC50", "setting": "[2]", "result": 0.0014, "unit": "µg/mL"}]}
{"molecule": "COc1cc2c(OC)c3c(c(-c4ccc5c(c4)OCO5)c2cc1OC)C(=O)OC3", "note": "[JUSTICIDIN A]", "values": [{"measurement": "EC50", "setting": "HT-3", "result": 0.0018, "unit": "µg/mL"}, {"measurement": "EC50", "setting": "Ca-Ski", "result": 0.003, "unit": "µg/mL"}, {"measurement": "EC50", "setting": "SiHa", "result": 0.0074, "unit": "µg/mL"}, {"measurement": "EC50", "setting": "T-24", "result": 0.002, "unit": "µg/mL"}, {"measurement": "CC50 at 144 h", "setting": "[1]", "result": 0.0227, "unit": "µg/mL"}, {"measurement": "EC50", "setting": "[2]", "result": 0.0022, "unit": "µg/mL"}]}
{"molecule": "COc1cc2c(OC)c3c(c(-c4ccc5c(c4)OCO5)c2cc1OC)COC3=O", "note": "[NEOJUSTICIN B]", "values": [{"measurement": "Activity", "setting": "HT-3", "result": "inactive"}, {"measurement": "Activity", "setting": "Ca-Ski", "result": "inactive"}, {"measurement": "Activity", "setting": "SiHa", "result": "inactive"}, {"measurement": "Activity", "setting": "T-24", "result": "inactive"}, {"measurement": "Activity", "setting": "[1]", "result": "Not Active"}, {"measurement": "Activity", "setting": "PLC-PRF-5", "result": "inactive"}]}
{"molecule": "COc1c2c(c(-c3ccc4c(c3)OCO4)c3cc4c(cc13)OCO4)C(=O)OC2", "note": "[TAIWANIN E METHYL ETHER]", "values": [{"measurement": "EC50", "setting": "HT-3", "result": 2.6, "unit": "µg/mL"}, {"measurement": "EC50", "setting": "Ca-Ski", "result": "> 8", "unit": "µg/mL"}, {"measurement": "EC50", "setting": "SiHa", "result": 6.1, "unit": "µg/mL"}, {"measurement": "EC50", "setting": "T-24", "result": 5, "unit": "µg/mL"}, {"measurement": "CC50 at 144 h", "setting": "[1]", "result": "> 8", "unit": "µg/mL"}, {"measurement": "EC50", "setting": "[2]", "result": 6.8, "unit": "µg/mL"}]}
